From ChEMBL document CHEMBL1154626, “Novel, potent, and selective quinoxaline-based 5-HT(3) receptor ligands. 1. Further structure-activity relationships and pharmacological characterization” (J Med Chem, 2009)
Each block holds one compound with its values, some of them ahead of it. Activity calls are given as the source filed them. The rule behind the calls is not given here.

Assays:
[1] = target: T1, 5-hydroxytryptamine receptor 3A (Rattus norvegicus, UniProt P35563); assay: Displacement of [3H]LY278584 from 5HT3 receptor in rat cortical homogenate
T1 sequence (P35563 whole entry): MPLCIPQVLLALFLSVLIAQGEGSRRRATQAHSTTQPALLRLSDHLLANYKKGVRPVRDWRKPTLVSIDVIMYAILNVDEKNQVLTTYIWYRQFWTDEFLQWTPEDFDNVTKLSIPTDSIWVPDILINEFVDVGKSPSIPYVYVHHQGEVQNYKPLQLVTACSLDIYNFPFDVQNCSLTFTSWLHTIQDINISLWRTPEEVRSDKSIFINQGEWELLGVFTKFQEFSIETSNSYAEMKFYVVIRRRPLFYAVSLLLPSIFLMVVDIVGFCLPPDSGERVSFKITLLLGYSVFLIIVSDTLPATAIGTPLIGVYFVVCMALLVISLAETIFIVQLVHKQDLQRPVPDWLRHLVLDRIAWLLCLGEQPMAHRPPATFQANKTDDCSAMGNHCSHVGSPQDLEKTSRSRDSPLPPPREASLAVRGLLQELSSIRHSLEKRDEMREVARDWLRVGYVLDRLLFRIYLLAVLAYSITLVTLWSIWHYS
Method in brief: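 Rat cortical homogenate, competition against [3H]LY278584 binding. Ki is the concentration giving half-maximal inhibition of binding, as the mean ± S.E.M. of three determinations.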

[2] = target: T2, 5-hydroxytryptamine receptor 1A (Rattus norvegicus, UniProt P19327); assay: Displacement of [3H]8-OHDPAT from 5HT1A receptor in rat hippocampus; type: tissue-based
T2 sequence (P19327 whole entry): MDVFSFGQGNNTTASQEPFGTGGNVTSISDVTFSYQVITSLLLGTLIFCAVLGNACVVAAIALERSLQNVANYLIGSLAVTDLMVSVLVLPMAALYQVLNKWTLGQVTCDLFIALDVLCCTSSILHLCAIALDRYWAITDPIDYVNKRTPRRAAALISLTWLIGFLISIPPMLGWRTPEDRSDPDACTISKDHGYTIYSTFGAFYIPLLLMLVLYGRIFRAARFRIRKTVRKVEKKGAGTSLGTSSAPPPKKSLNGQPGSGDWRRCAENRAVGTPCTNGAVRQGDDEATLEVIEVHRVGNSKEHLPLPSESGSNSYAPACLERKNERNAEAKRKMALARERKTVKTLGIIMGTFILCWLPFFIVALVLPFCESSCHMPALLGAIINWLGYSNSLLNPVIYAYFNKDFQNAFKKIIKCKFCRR

[3] = target: 5-hydroxytryptamine receptor 2A (Rattus norvegicus, UniProt P14842); assay: Displacement of [3H]ketanserin from 5HT2A receptor in rat cortex
[4] = target: T3, Adrenergic receptor alpha-1 (Rattus norvegicus, UniProt P15823+P23944+P43140); assay: Displacement of [3H]prazosin from adrenergic alpha1 receptor in rat cortex
T3 sequence (P15823 whole entry): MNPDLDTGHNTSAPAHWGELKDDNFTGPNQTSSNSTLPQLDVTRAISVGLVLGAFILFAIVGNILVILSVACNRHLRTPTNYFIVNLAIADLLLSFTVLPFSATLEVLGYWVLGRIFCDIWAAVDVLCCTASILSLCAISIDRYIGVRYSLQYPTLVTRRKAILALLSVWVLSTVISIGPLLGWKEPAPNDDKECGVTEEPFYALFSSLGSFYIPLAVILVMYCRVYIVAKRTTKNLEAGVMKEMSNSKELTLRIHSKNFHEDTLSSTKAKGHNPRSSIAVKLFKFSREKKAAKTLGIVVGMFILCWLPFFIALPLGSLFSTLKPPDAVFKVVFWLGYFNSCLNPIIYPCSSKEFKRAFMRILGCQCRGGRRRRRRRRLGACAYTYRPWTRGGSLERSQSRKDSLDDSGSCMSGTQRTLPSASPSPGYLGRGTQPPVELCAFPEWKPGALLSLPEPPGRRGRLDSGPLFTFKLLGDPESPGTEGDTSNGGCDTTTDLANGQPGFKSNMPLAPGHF
T3 sequence (P23944 whole entry): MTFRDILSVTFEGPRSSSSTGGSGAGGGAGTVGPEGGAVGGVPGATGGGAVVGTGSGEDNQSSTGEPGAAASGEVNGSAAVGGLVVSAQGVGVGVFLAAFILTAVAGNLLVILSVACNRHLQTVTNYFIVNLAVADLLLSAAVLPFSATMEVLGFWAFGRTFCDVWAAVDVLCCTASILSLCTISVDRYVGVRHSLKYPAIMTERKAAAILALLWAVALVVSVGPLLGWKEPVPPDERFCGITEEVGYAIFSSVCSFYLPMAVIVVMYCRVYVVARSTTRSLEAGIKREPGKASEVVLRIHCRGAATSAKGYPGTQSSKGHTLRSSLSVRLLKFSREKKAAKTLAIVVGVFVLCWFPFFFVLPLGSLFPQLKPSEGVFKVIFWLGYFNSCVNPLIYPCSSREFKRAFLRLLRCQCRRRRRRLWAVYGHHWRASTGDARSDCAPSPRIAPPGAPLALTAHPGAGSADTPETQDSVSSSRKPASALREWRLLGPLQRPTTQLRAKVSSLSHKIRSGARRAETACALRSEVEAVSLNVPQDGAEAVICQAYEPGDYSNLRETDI
T3 sequence (P43140 whole entry): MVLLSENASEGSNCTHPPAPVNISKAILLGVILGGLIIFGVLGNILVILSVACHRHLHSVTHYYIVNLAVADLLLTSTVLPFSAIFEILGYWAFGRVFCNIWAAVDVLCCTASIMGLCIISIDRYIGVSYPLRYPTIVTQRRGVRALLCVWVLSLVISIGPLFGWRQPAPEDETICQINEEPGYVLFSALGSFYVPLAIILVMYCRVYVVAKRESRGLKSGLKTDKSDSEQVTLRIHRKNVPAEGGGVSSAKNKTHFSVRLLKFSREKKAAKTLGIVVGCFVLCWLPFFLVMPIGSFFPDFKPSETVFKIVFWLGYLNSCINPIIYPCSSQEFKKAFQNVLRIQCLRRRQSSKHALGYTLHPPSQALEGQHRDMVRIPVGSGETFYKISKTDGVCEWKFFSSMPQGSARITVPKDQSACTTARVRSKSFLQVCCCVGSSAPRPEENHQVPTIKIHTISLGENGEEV

[5] = target: T4, Alpha-2A adrenergic receptor (Rattus norvegicus, UniProt P22909); assay: Displacement of [3H]RX821002 from adrenergic alpha2 receptor in rat cortex
T4 sequence (P22909 whole entry): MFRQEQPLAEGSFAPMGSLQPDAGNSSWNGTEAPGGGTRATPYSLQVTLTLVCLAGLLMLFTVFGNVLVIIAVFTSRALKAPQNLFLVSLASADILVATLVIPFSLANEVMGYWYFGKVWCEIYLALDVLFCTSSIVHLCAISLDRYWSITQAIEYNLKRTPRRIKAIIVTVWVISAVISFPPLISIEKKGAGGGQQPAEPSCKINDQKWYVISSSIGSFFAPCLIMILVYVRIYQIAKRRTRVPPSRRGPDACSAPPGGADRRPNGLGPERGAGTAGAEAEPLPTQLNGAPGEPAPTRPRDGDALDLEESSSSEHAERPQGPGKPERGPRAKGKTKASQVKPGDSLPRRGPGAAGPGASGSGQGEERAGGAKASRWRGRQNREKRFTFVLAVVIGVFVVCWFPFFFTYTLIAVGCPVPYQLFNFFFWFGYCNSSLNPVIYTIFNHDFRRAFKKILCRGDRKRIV

D(1A) dopamine receptor = D(1A) dopamine receptor (Rattus norvegicus, UniProt P18901); assay: Displacement of [3H]SCH-23390 from dopamine D1 receptor in rat striatum
D(2) dopamine receptor = D(2) dopamine receptor (Rattus norvegicus, UniProt P61169); assay: Displacement of [3H]spiperone from dopamine D2 receptor in rat striatum
Rattus norvegicus [6] = assay: Antagonist activity at 5HT3 receptor in iv dosed Sprague-Dawley rat assessed as inhibition of 1-phenylbiguanide-induced bradycardia administered 5 mins before 1-phenylbiguanide challenge measured after 5 to 30 mins post-treatment by von Bezold-Jarisch reflex test; type: functional
Method in brief: (§1)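 Urethane-anesthetized rats, compound given iv. Agonism was scored as the compound itself evoking the von Bezold-Jarisch reflex (bradycardia). Antagonism was tested by giving the compound iv 5, 15 or 30 min before phenylbiguanide (PBG) and scoring the reduction of PBG-evoked bradycardia. ED50 is the dose giving half of the maximal bradycardia evoked by the same compound.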

Rattus norvegicus [7] = assay: Agonist activity at 5HT3 receptor in iv dosed Sprague-Dawley rat assessed as induction of bradycardia measured after 5 to 30 mins post-treatment by von Bezold-Jarisch reflex test; type: functional; method in brief: as §1
Rattus norvegicus [8] = assay: Agonist activity at 5HT3 receptor in Sprague-Dawley rat assessed as induction of bradycardia at 10 ug/kg, iv measured after 5 to 30 mins post-treatment by von Bezold-Jarisch reflex test; type: functional; method in brief: as §1
Rattus norvegicus [9] = assay: Antagonist activity at 5HT3 receptor in Sprague-Dawley rat assessed as inhibition of 1-phenylbiguanide-induced bradycardia at 10 ug/kg, iv administered 5 mins before 1-phenylbiguanide challenge measured after 5 to 30 mins post-treatment by von Bezold-Jarisch reflex test; type: functional; method in brief: as §1
Rattus norvegicus [10] = assay: Antagonist activity at 5HT3 receptor in Sprague-Dawley rat assessed as inhibition of 1-phenylbiguanide-induced bradycardia at 50 ug/kg, iv administered 5 mins before 1-phenylbiguanide challenge measured after 5 to 30 mins post-treatment by von Bezold-Jarisch reflex test; type: functional; method in brief: as §1
Rattus norvegicus [11] = assay: Agonist activity at 5HT3 receptor in Sprague-Dawley rat assessed as induction of bradycardia at 100 ug/kg, iv measured after 5 to 30 mins post-treatment by von Bezold-Jarisch reflex test; type: functional; method in brief: as §1
Rattus norvegicus [12] = assay: Antagonist activity at 5HT3 receptor in Sprague-Dawley rat assessed as inhibition of 1-phenylbiguanide-induced bradycardia at 100 ug/kg, iv administered 5 mins before 1-phenylbiguanide challenge measured after 5 to 30 mins post-treatment by von Bezold-Jarisch reflex test; type: functional; method in brief: as §1

Sequence of D(2) dopamine receptor (P61169 whole entry): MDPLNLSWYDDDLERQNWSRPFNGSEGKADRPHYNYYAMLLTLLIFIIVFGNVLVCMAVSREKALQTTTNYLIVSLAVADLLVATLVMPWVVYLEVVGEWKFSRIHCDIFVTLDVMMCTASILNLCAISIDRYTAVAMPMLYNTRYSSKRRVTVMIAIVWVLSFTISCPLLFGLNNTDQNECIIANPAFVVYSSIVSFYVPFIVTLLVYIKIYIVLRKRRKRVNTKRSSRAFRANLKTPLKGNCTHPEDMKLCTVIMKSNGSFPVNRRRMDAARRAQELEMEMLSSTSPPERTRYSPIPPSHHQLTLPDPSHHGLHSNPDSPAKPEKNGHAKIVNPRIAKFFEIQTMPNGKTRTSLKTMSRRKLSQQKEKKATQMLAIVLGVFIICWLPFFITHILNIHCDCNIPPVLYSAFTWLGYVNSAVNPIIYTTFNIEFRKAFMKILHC
Sequence of D(1A) dopamine receptor (P18901 whole entry): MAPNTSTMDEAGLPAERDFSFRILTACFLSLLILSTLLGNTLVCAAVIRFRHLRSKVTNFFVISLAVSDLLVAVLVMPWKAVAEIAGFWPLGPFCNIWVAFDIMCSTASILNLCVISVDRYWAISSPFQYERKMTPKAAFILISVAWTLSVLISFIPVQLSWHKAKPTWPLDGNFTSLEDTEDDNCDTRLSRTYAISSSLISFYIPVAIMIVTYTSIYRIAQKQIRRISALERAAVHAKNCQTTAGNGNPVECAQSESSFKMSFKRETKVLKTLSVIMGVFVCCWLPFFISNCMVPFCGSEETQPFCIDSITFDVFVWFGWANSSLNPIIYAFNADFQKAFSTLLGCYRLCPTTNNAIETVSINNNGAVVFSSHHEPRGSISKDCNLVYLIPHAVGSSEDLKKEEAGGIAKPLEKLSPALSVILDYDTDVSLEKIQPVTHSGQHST
Sequence of 5-hydroxytryptamine receptor 2A (P14842 whole entry): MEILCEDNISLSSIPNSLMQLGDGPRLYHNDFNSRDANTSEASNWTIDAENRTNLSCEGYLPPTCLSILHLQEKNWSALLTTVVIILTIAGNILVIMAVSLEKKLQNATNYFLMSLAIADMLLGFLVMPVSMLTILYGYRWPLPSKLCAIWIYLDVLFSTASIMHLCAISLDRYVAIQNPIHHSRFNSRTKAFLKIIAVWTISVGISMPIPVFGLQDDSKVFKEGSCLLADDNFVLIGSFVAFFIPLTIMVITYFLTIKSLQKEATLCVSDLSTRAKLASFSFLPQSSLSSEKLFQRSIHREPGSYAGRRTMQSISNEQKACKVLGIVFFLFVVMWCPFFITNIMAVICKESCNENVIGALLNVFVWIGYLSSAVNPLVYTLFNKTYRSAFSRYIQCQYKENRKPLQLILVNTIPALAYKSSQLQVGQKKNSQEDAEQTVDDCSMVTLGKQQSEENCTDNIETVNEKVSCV

Compound: Fc1ccc2c(c1)nc(N1CCN(CCc3cnc[nH]3)CC1)c1cccn12
Ki ([1]; read-out: Ki): 330 nM

Compound: NNC(=O)CN1CCN(c2nc3cc(F)ccc3n3cccc23)CC1
Ki ([1]; read-out: Ki): 44.3 nM
ED50 (Rattus norvegicus [7]): 0.057 mg/kg
Activity (Rattus norvegicus [8]): inactive
Activity (Rattus norvegicus [9]): inactive
Activity (Rattus norvegicus [10]): inactive
Activity (Rattus norvegicus [11]): 80%
Activity (Rattus norvegicus [12]): inactive

Compound: Cc1cccc2nc(N3CCN(Cc4ccccc4)CC3)c3cccn3c12
Ki [1]: 8.8 nM

Compound: Cc1cccc2nc(N3CCN(CCn4ccnc4)CC3)c3cccn3c12
Ki ([1]; read-out: Ki): 17.8 nM

Further compounds by falling Ki ([1]; read-out: Ki), results first:

Ki ([1]; read-out: Ki): 5.6 nM
Ki [2]: > 10000 nM
Ki [3]: > 10000 nM
Ki [4]: > 10000 nM
Ki [5]: > 10000 nM
Ki (D(1A) dopamine receptor): > 10000 nM
Ki (D(2) dopamine receptor): > 10000 nM
Compound: Fc1ccc2c(c1)nc(N1CCN(Cc3ncc[nH]3)CC1)c1cccn12

Ki ([1]; read-out: Ki): 0.81 nM
Compound: CN1CCN(c2nc3cc(F)ccc3n3cccc23)CC1
ID50 (Rattus norvegicus [6]): 0.6 mg/kg

Ki ([1]; read-out: Ki): 0.79 nM
Compound: Cc1cccc2nc(N3CCN(C)CC3)c3cccn3c12

Ki ([1]; read-out: Ki): 0.44 nM
Compound: CN1CCN(c2nc3cccc(F)c3n3cccc23)CC1
ID50 (Rattus norvegicus [6]): 0.12 mg/kg
